Published values collected from several papers.
Each line is one published result; the experiments were not run side by side.
Target: Ephrin type-B receptor 2 (EPHB2, Homo sapiens, UniProt P29323)
One construct used (P29323 19-1055): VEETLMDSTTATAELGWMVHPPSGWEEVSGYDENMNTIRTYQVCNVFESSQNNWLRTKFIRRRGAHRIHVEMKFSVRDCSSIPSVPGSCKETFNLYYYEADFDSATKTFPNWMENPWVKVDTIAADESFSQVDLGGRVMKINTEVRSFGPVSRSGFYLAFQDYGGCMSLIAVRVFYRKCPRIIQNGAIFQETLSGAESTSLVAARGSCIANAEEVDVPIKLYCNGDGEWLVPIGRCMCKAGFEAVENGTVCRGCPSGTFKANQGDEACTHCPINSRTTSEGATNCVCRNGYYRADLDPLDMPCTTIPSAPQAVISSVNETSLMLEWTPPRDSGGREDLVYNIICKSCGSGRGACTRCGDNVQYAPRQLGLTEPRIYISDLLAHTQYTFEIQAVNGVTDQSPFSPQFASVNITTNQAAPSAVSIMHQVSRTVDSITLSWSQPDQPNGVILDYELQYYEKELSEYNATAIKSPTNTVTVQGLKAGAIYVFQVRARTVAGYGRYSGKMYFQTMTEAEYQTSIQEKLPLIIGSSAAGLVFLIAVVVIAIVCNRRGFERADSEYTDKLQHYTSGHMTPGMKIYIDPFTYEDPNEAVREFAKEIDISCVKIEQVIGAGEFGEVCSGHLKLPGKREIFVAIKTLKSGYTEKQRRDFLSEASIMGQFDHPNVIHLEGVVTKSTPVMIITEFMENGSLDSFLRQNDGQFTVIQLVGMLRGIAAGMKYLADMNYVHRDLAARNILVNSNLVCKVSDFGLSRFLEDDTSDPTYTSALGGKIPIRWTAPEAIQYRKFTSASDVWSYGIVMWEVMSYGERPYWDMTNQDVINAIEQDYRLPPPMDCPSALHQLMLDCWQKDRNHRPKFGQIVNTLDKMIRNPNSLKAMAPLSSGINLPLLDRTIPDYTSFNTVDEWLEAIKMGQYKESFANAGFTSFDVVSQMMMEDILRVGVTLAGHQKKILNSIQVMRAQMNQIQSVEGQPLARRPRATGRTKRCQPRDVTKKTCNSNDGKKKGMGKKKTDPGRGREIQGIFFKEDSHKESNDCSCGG

O=c1[nH]c2ccccc2n1C1CCN(Cc2ccc(-c3[nH]c4cc5ncnc5cc4nc3-c3ccccc3)cc2)CC1 — remaining signal (cell-free assay; 0.5 µM): 108%
N#CC1(c2ccccn2)CCN(Cc2cc(C(=O)O)c(=O)n3ccccc23)CC1 — remaining binding (cell-free assay; competition with immobilised ligand; 1 µM): 100%
CC(C)(C)c1cc(C=C(C#N)C#N)cc(Br)c1O — remaining activity (enzyme activity; inhibitor; 0.5 µM): 100%
Cc1nn(C)cc1-c1nc2c(N3CCN(Cc4ccc(Cl)cc4)CC3)c(Cl)cnc2[nH]1 — remaining binding (binding; competition with immobilised ligand; 1 µM): 100%
COc1ncccc1-c1cnn2ccc(N3CCN(C(=O)OC(C)C)CC3)nc12 — remaining binding (binding; competition with immobilised ligand; 1 µM): 77%
Cn1cc(-c2cccc(N3CCc4c(sc5c4CC(C)(C)C5)C3=O)c2CO)cc(Nc2ccncn2)c1=O — inhibition (enzyme activity; inhibitor; 1 µM): 1%
Cn1cncc1[C@@](O)(COc1ccc(C#N)cc1-c1ccc(OC(F)(F)F)cc1)c1ccc(C#N)cc1 — remaining binding (cell-free assay; competition with immobilised ligand; 1 µM): 100%
Cn1cc(-c2cc(F)cc(N3CCn4c(cc5c4CCCC5)C3=O)c2CO)cc(Nc2ccc(N3CCN(C4COC4)CC3)cn2)c1=O — inhibition (enzyme activity; inhibitor; 0.1 µM): 14%
COc1cc(Nc2ncc(F)c(Nc3ccc4c(n3)NC(=O)C(C)(C)O4)n2)cc(OC)c1OC — inhibition (binding; competition with immobilised ligand; 10 µM): 50%
